According to ChEMBL document CHEMBL1154092, “Chiral 3-(4,5-dihydrooxazol-2-yl)phenyl alkylcarbamates as novel FAAH inhibitors: Insight into FAAH enantioselectivity by molecular docking and interaction fields” (Eur J Med Chem, 2009):

Key:
[1] = target: T1, Monoglyceride lipase (Rattus norvegicus) (UniProt Q8R431); assay: Inhibition of MGL in Wistar rat cerebellar membrane at 100 uM by reversed-phase HPLC relative to control; assay type: cell membranes; details: Cerebellum
T1 sequence (whole entry): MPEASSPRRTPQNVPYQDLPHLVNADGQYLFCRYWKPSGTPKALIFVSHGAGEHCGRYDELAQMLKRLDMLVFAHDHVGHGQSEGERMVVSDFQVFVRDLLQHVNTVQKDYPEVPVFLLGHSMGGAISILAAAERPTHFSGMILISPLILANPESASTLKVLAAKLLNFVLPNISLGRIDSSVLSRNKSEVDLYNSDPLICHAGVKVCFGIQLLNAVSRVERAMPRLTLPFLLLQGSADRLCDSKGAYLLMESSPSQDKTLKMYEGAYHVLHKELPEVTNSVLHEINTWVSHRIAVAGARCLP
In short: (§1)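 Cerebellar membranes from 4-week male Wistar rats. 10 µg protein preincubated with compound 30 min at 25 °C in Tris-HCl pH 7.4, EDTA, 0.5% BSA, 1.25% DMSO. Incubation 90 min at 25 °C with 5 µg protein and 50 μM 2-AG (100 mM NaCl, 5 mM MgCl₂). Stopped with acidified acetonitrile at 0 and 90 min. Arachidonic acid by C18 HPLC, UV 211 nm. Activity as % of control, n = 2.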

[2] = target: T2, Fatty-acid amide hydrolase 1 (Rattus norvegicus, UniProt P97612); assay: Inhibition of FAAH in Wistar rat brain assessed as by liquid scintillation counting
T2 sequence (P97612 whole entry): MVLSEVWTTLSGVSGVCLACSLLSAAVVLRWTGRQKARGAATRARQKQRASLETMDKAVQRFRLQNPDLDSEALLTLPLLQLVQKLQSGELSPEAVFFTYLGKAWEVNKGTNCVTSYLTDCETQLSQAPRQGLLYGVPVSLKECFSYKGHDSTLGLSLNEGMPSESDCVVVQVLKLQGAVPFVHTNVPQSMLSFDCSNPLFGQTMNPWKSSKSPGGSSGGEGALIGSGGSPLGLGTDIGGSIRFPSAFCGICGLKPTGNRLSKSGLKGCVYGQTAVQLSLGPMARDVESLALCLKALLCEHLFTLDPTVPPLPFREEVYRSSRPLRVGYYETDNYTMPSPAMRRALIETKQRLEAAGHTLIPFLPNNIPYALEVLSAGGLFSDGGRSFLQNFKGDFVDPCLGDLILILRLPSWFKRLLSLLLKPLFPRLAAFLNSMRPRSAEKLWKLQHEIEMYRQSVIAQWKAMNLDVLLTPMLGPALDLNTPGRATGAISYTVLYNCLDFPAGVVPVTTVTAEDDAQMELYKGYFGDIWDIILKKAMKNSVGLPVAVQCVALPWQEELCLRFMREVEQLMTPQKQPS
In short: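 Rat cerebrum homogenate (8-week male Wistar, whole brain minus cerebellum, 10,000g supernatant in 0.1 M K phosphate pH 7.4) as enzyme, 18 µg protein. Preincubated with compound 10 min at 37 °C, then 2 μM [³H]AEA (ethanolamine 1-³H) added for 10 min at 37 °C. Buffer has 0.5% BSA, DMSO up to 5%. Stopped with EtOAc. Aqueous [³H]ethanolamine counted. Three independent experiments in duplicate; IC50 by nonlinear regression.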

[3] = target: T3, Monoglyceride lipase (Homo sapiens) (UniProt Q99685); assay: Inhibition of human recombinant MGL by liquid scintillation counting; details: concentration not given here
T3 sequence (whole entry): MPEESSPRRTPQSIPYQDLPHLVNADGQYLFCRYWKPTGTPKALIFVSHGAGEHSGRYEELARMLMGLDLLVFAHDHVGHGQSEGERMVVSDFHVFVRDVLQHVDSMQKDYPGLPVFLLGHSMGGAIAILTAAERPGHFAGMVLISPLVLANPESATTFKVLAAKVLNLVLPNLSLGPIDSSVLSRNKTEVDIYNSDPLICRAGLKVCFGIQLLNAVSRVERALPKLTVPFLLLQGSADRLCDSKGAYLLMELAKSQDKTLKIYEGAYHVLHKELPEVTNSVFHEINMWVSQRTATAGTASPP
In short: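 hrMGL preincubated with compound 10 min at 37 °C in 50 mM Tris-HCl pH 7.4, 1 mM EDTA, 0.5% BSA, DMSO ≤5%. Then [³H]2-oleoylglycerol (glycerol-1,2,3-³H) added to 50 μM final for 10 min at 37 °C. Stopped with EtOAc. Aqueous-phase [³H]glycerol counted by liquid scintillation.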

[4] = target: T1, Monoglyceride lipase (Rattus norvegicus); assay: Inhibition of MGL in Wistar rat cerebellar membrane at 1 uM by reversed-phase HPLC relative to control; assay type: cell membranes; details: Cerebellum; in short: as §1

Compound	inhibition [1] [%]	IC50 [2] [nM]	inhibition [3] [%]	inhibition [4] [%]
COC(=O)[C@@H]1COC(c2cccc(OC(=O)NC3CCCCC3)c2)=N1	25	9.4		
O=C(NC1CCCCC1)Oc1cccc(C2=NCCO2)c1	22	1.2		
C[C@H]1COC(c2cccc(OC(=O)NC3CCCCC3)c2)=N1	28	51		
O=C(NC1CCCCC1)Oc1cccc(C2=N[C@@H](Cc3c[nH]c4ccccc34)CO2)c1	25	1900		
COC(=O)[C@H]1COC(c2cccc(OC(=O)NC3CCCCC3)c2)=N1	35	90		
O=C(NC1CCCCC1)Oc1cccc(C2=N[C@H](Cc3ccccc3)CO2)c1	14	590		
O=C(NC1CCCCC1)Oc1cccc(C2=N[C@@H](Cc3ccccc3)CO2)c1	17	2100		
CC1(C)COC(c2cccc(OC(=O)NC3CCCCC3)c2)=N1	20	46		

The next lines start with the values.

inhibition [1] [%]	IC50 [2] [nM]	inhibition [3] [%]	inhibition [4] [%]	Compound
	73	13		C[C@@H]1CN=C(c2cccc(OC(=O)NC3CCCCC3)c2)O1
29	680			CCCNC(=O)Oc1cccc(-c2nc3ncccc3o2)c1
26	3000			CCCNC(=O)Oc1cccc(-c2nc3ccccc3o2)c1
	6.8	14		C[C@H]1CN=C(c2cccc(OC(=O)NC3CCCCC3)c2)O1
16	16			C[C@@H]1COC(c2cccc(OC(=O)NC3CCCCC3)c2)=N1
	13		10	O=C(NC1CCCC1)Oc1cccc(C2=NCCO2)c1
	4500	18		CCCNC(=O)Oc1cccc(-c2nc3ncncc3o2)c1
28	65			CC1(C)COC(c2cccc(OC(=O)NC3CCCC3)c2)=N1
32	33			CCCNC(=O)Oc1cccc(C2=NCCO2)c1
28	110			C[C@H]1COC(c2cccc(OC(=O)NC3CCCC3)c2)=N1
